# Results from ChEMBL document CHEMBL5303300, “EUbOPEN Chemogenomics Library - Multiplex” (2023).
# Several values for one entry are separate records, joined by “and”; a condition that tells them apart may be missing. Equal values may be shown once.
# System: HEK-293T
# Assay: Multiplex assay against HEK293T
# Format: toxicity, cell-based
# Conditions: human, number of replicates 2
# Procedure, shortened: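 Compound was added to live cells that had been stained at seeding with Hoechst33342, BioTracker Green Microtubule Cytoskeleton Dye, MitoTracker Red and Annexin V Alexa Fluor 680, and imaging followed on a CQ1 microscope at 37°C and 5% CO2. CellPathfinder machine-learning gating divided cells into Hoechst high-intensity objects or normal cells, normal cells into healthy, pyknosed or fragmented nuclei, and pyknosed cells into mitotic or apoptotic. Tubulin, mitochondrial-mass and membrane-permeability phenotypes are per cents of healthy-nucleus cells.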
# [1] = 12 h, 1 µM, compound concentration 1 uM
# [2] = 12 h, 10 µM, compound concentration 10 uM
# [3] = 24 h, 1 µM, compound concentration 1 uM
# [4] = 24 h, 10 µM, compound concentration 10 uM
# [5] = 48 h, 1 µM, compound concentration 1 uM
# [6] = 48 h, 10 µM, compound concentration 10 uM
smiles,measurement,setting,value
COc1ccccc1-c1cc(Nc2cccc(CS(N)(=O)=O)c2)ncn1,Population Apoptotic (%),[1],35% and 36%
same,Population Fragmented Nuclei (%),[1],4% and 2%
same,Population Healthy Nuclei (%),[1],85%
same,Population Hoechst High Intensity Objects (%),[1],6% and 7%
same,Population Membrane Permeable-Phenotype (%),[1],3% and 5%
same,Population Mitochondria Different-Phenotype (%),[1],15% and 14%
same,Population Mitotic Cells (%),[1],64%
same,Population Normal (%),[1],93% and 92%
same,Population Pyknosed Nuclei (%),[1],10% and 12%
same,Population Tubulin-Different-Phenotype (%),[1],56% and 48%
same,Total Cell Count,[1],807 and 675
same,Population Apoptotic (%),[2],32% and 34%
same,Population Fragmented Nuclei (%),[2],4% and 5%
same,Population Healthy Nuclei (%),[2],87% and 84%
same,Population Hoechst High Intensity Objects (%),[2],7%
same,Population Membrane Permeable-Phenotype (%),[2],3%
same,Population Mitochondria Different-Phenotype (%),[2],26% and 28%
same,Population Mitotic Cells (%),[2],67% and 65%
same,Population Normal (%),[2],92%
same,Population Pyknosed Nuclei (%),[2],8% and 10%
same,Population Tubulin-Different-Phenotype (%),[2],61% and 74%
same,Total Cell Count,[2],665 and 582
same,Population Apoptotic (%),[3],35% and 34%
same,Population Fragmented Nuclei (%),[3],5% and 4%
same,Population Healthy Nuclei (%),[3],86% and 88%
same,Population Hoechst High Intensity Objects (%),[3],6% and 8%
same,Population Membrane Permeable-Phenotype (%),[3],3% and 2%
same,Population Mitochondria Different-Phenotype (%),[3],4% and 5%
same,Population Mitotic Cells (%),[3],64% and 65%
same,Population Normal (%),[3],93% and 91%
same,Population Pyknosed Nuclei (%),[3],7%
same,Population Tubulin-Different-Phenotype (%),[3],36%
same,Total Cell Count,[3],1151 and 990
same,Population Apoptotic (%),[4],47% and 40%
same,Population Fragmented Nuclei (%),[4],2% and 1%
same,Population Healthy Nuclei (%),[4],90%
same,Population Hoechst High Intensity Objects (%),[4],4% and 5%
same,Population Membrane Permeable-Phenotype (%),[4],5% and 6%
same,Population Mitochondria Different-Phenotype (%),[4],20% and 19%
same,Population Mitotic Cells (%),[4],52% and 60%
same,Population Normal (%),[4],95% and 94%
same,Population Pyknosed Nuclei (%),[4],6% and 7%
same,Population Tubulin-Different-Phenotype (%),[4],69% and 75%
same,Total Cell Count,[4],861 and 783
same,Population Apoptotic (%),[5],11% and 13%
same,Population Fragmented Nuclei (%),[5],11% and 8%
same,Population Healthy Nuclei (%),[5],85% and 88%
same,Population Hoechst High Intensity Objects (%),[5],8% and 9%
same,Population Membrane Permeable-Phenotype (%),[5],5% and 3%
same,Population Mitochondria Different-Phenotype (%),[5],0%
same,Population Mitotic Cells (%),[5],88% and 86%
same,Population Normal (%),[5],91% and 90%
same,Population Pyknosed Nuclei (%),[5],3%
same,Population Tubulin-Different-Phenotype (%),[5],15% and 16%
same,Total Cell Count,[5],2772 and 2160
same,Population Apoptotic (%),[6],34% and 35%
same,Population Fragmented Nuclei (%),[6],8% and 5%
same,Population Healthy Nuclei (%),[6],86% and 90%
same,Population Hoechst High Intensity Objects (%),[6],6%
same,Population Membrane Permeable-Phenotype (%),[6],3%
same,Population Mitochondria Different-Phenotype (%),[6],7% and 8%
same,Population Mitotic Cells (%),[6],65% and 64%
same,Population Normal (%),[6],93%
same,Population Pyknosed Nuclei (%),[6],4% and 3%
same,Population Tubulin-Different-Phenotype (%),[6],51% and 50%
same,Total Cell Count,[6],1254 and 1055
CNc1ncc2cc(-c3ccc(-c4cccc(C)n4)cc3Cl)c(=O)n(C[C@H]3OC[C@H](N)CO3)c2n1,Population Apoptotic (%),[1],57% and 63%
same,Population Fragmented Nuclei (%),[1],2%
same,Population Healthy Nuclei (%),[1],85% and 82%
same,Population Hoechst High Intensity Objects (%),[1],5% and 6%
same,Population Membrane Permeable-Phenotype (%),[1],7% and 3%
same,Population Mitochondria Different-Phenotype (%),[1],8% and 9%
same,Population Mitotic Cells (%),[1],42% and 36%
same,Population Normal (%),[1],94% and 93%
same,Population Pyknosed Nuclei (%),[1],11% and 15%
same,Population Tubulin-Different-Phenotype (%),[1],28% and 30%
same,Total Cell Count,[1],581 and 605
same,Population Apoptotic (%),[2],36% and 26%
same,Population Fragmented Nuclei (%),[2],6% and 8%
same,Population Healthy Nuclei (%),[2],79% and 76%
same,Population Hoechst High Intensity Objects (%),[2],30%
same,Population Membrane Permeable-Phenotype (%),[2],25% and 20%
same,Population Mitochondria Different-Phenotype (%),[2],7% and 6%
same,Population Mitotic Cells (%),[2],63% and 73%
same,Population Normal (%),[2],69%
same,Population Pyknosed Nuclei (%),[2],13% and 15%
same,Population Tubulin-Different-Phenotype (%),[2],57% and 65%
same,Total Cell Count,[2],885 and 788
same,Population Apoptotic (%),[3],51% and 54%
same,Population Fragmented Nuclei (%),[3],3%
same,Population Healthy Nuclei (%),[3],88% and 85%
same,Population Hoechst High Intensity Objects (%),[3],3% and 5%
same,Population Membrane Permeable-Phenotype (%),[3],2% and 3%
same,Population Mitochondria Different-Phenotype (%),[3],2% and 5%
same,Population Mitotic Cells (%),[3],48% and 45%
same,Population Normal (%),[3],96% and 94%
same,Population Pyknosed Nuclei (%),[3],8% and 11%
same,Population Tubulin-Different-Phenotype (%),[3],11% and 16%
same,Total Cell Count,[3],923 and 803
same,Population Apoptotic (%),[4],20%
same,Population Fragmented Nuclei (%),[4],6% and 8%
same,Population Healthy Nuclei (%),[4],68% and 69%
same,Population Hoechst High Intensity Objects (%),[4],31% and 34%
same,Population Membrane Permeable-Phenotype (%),[4],18% and 11%
same,Population Mitochondria Different-Phenotype (%),[4],4% and 3%
same,Population Mitotic Cells (%),[4],79%
same,Population Normal (%),[4],68% and 65%
same,Population Pyknosed Nuclei (%),[4],25% and 22%
same,Population Tubulin-Different-Phenotype (%),[4],52% and 46%
same,Total Cell Count,[4],1101 and 1092
same,Population Apoptotic (%),[5],20% and 34%
same,Population Fragmented Nuclei (%),[5],9% and 6%
same,Population Healthy Nuclei (%),[5],85% and 88%
same,Population Hoechst High Intensity Objects (%),[5],6% and 5%
same,Population Membrane Permeable-Phenotype (%),[5],3% and 2%
same,Population Mitochondria Different-Phenotype (%),[5],0% and 2%
same,Population Mitotic Cells (%),[5],80% and 65%
same,Population Normal (%),[5],93% and 94%
same,Population Pyknosed Nuclei (%),[5],4%
same,Population Tubulin-Different-Phenotype (%),[5],7% and 9%
same,Total Cell Count,[5],1888 and 1385
same,Population Apoptotic (%),[6],13% and 10%
same,Population Fragmented Nuclei (%),[6],4% and 6%
same,Population Healthy Nuclei (%),[6],68% and 70%
same,Population Hoechst High Intensity Objects (%),[6],28% and 30%
same,Population Membrane Permeable-Phenotype (%),[6],11% and 4%
same,Population Mitochondria Different-Phenotype (%),[6],2% and 1%
same,Population Mitotic Cells (%),[6],86% and 89%
same,Population Normal (%),[6],71% and 69%
same,Population Pyknosed Nuclei (%),[6],26% and 22%
same,Population Tubulin-Different-Phenotype (%),[6],26% and 21%
same,Total Cell Count,[6],1638 and 1597
COc1ccncc1C(=O)NC(=O)Nc1ccc(-c2ccccc2)c(C(F)(F)F)c1,Population Apoptotic (%),[1],56% and 45%
same,Population Fragmented Nuclei (%),[1],2% and 4%
same,Population Healthy Nuclei (%),[1],87% and 84%
same,Population Hoechst High Intensity Objects (%),[1],7% and 8%
same,Population Membrane Permeable-Phenotype (%),[1],2% and 3%
same,Population Mitochondria Different-Phenotype (%),[1],23% and 12%
same,Population Mitotic Cells (%),[1],43% and 54%
same,Population Normal (%),[1],93% and 91%
same,Population Pyknosed Nuclei (%),[1],10% and 11%
same,Population Tubulin-Different-Phenotype (%),[1],55% and 46%
same,Total Cell Count,[1],543 and 715
same,Population Apoptotic (%),[2],49% and 44%
same,Population Fragmented Nuclei (%),[2],3% and 4%
same,Population Healthy Nuclei (%),[2],81% and 84%
same,Population Hoechst High Intensity Objects (%),[2],7%
same,Population Membrane Permeable-Phenotype (%),[2],2%
same,Population Mitochondria Different-Phenotype (%),[2],28% and 21%
same,Population Mitotic Cells (%),[2],50% and 55%
same,Population Normal (%),[2],92%
same,Population Pyknosed Nuclei (%),[2],14% and 11%
same,Population Tubulin-Different-Phenotype (%),[2],66% and 52%
same,Total Cell Count,[2],484 and 596
same,Population Apoptotic (%),[3],43% and 39%
same,Population Fragmented Nuclei (%),[3],3% and 5%
same,Population Healthy Nuclei (%),[3],88% and 86%
same,Population Hoechst High Intensity Objects (%),[3],6% and 9%
same,Population Membrane Permeable-Phenotype (%),[3],2%
same,Population Mitochondria Different-Phenotype (%),[3],4% and 6%
same,Population Mitotic Cells (%),[3],56% and 60%
same,Population Normal (%),[3],93% and 90%
same,Population Pyknosed Nuclei (%),[3],7%
same,Population Tubulin-Different-Phenotype (%),[3],33% and 30%
same,Total Cell Count,[3],828 and 1052
same,Population Apoptotic (%),[4],61% and 41%
same,Population Fragmented Nuclei (%),[4],8% and 6%
same,Population Healthy Nuclei (%),[4],82% and 85%
same,Population Hoechst High Intensity Objects (%),[4],9% and 8%
same,Population Membrane Permeable-Phenotype (%),[4],2%
same,Population Mitochondria Different-Phenotype (%),[4],11% and 7%
same,Population Mitotic Cells (%),[4],38% and 58%
same,Population Normal (%),[4],90% and 91%
same,Population Pyknosed Nuclei (%),[4],9% and 8%
same,Population Tubulin-Different-Phenotype (%),[4],38% and 32%
same,Total Cell Count,[4],722 and 835
same,Population Apoptotic (%),[5],8% and 9%
same,Population Fragmented Nuclei (%),[5],11%
same,Population Healthy Nuclei (%),[5],85%
same,Population Hoechst High Intensity Objects (%),[5],9%
same,Population Membrane Permeable-Phenotype (%),[5],5% and 4%
same,Population Mitochondria Different-Phenotype (%),[5],0%
same,Population Mitotic Cells (%),[5],91% and 90%
same,Population Normal (%),[5],90%
same,Population Pyknosed Nuclei (%),[5],3%
same,Population Tubulin-Different-Phenotype (%),[5],14% and 12%
same,Total Cell Count,[5],2070 and 2556
same,Population Apoptotic (%),[6],26% and 21%
same,Population Fragmented Nuclei (%),[6],11% and 12%
same,Population Healthy Nuclei (%),[6],84%
same,Population Hoechst High Intensity Objects (%),[6],7% and 8%
same,Population Membrane Permeable-Phenotype (%),[6],4% and 6%
same,Population Mitochondria Different-Phenotype (%),[6],1%
same,Population Mitotic Cells (%),[6],73% and 78%
same,Population Normal (%),[6],92% and 91%
same,Population Pyknosed Nuclei (%),[6],4% and 3%
same,Population Tubulin-Different-Phenotype (%),[6],23% and 19%
same,Total Cell Count,[6],1542 and 1838
